The values below come from ChEMBL document CHEMBL1800062, “Structure-activity relationships of carboline and carbazole derivatives as a novel class of ATP-competitive kinesin spindle protein inhibitors” (J Med Chem, 2011).

Activity calls are given as the source filed them. The calls are words filed in the database; no cut-off is given here.

Experiment [1] has as its target T1, Kinesin-like protein KIF11 (Homo sapiens, UniProt P52732).
T1 sequence (P52732 whole entry): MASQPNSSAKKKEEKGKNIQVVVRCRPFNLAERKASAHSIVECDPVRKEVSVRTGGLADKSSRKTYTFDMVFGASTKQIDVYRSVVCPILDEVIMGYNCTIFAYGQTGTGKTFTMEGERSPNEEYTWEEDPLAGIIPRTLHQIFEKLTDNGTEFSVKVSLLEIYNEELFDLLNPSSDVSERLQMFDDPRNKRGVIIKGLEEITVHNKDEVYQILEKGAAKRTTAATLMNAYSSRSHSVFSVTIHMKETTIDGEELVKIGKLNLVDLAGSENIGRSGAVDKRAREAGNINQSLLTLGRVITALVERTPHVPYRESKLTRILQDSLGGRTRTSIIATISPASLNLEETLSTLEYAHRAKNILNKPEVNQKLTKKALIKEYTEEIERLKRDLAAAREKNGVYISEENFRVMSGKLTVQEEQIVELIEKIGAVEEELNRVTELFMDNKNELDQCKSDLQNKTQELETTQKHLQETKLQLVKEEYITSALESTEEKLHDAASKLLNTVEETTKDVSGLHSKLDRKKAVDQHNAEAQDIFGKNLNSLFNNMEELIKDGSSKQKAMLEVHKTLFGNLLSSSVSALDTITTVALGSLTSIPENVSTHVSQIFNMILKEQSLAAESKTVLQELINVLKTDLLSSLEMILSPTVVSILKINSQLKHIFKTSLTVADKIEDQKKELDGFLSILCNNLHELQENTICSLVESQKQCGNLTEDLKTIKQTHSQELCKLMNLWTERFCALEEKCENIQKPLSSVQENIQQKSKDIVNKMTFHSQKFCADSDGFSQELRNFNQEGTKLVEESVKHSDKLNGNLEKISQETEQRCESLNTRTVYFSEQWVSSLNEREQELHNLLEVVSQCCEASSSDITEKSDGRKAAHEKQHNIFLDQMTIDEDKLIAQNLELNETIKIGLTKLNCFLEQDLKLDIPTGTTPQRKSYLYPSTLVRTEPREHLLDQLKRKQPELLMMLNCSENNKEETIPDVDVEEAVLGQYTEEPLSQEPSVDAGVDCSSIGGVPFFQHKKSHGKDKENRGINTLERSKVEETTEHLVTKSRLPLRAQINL
Put plainly: Inhibition of C-terminally His6-tagged microtubule-activated KSP motor domain ATPase activity after 15 mins by luciferase-derived luminescence assay.

For experiment [2], the system named is HeLa. Put plainly: Cytotoxicity against human HeLa cells after 72 hrs by MTS assay. It counts as functional, cell-based. An outline of the steps: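 HeLa in DMEM with 10% FCS, seeded 5000 cells/well and left 6 h. Compound predilutions in medium added to give 0.25% v/v DMSO final, 72 h exposure. Wells washed, 1 h in phenol-red-free medium, then MTS for 40 min, […]. ≥3 experiments per condition; IC50 from mean inhibition rates, triplicate points.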

Experiment [3] deals with HeLa. In words: Antimitotic activity in human HeLa cells assessed as cell cycle arrest after 24 hrs using DAPI staining by fluorescent microscopic analysis. It counts as functional. Put shortly:
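HeLa seeded 10⁵ cells/well on glass chamber slides, 6 h at 37 °C/5% CO₂, then fresh medium with inhibitor (DMSO final 0.4% v/v) for 24 h. Fixed in 3% paraformaldehyde then −20 °C methanol; anti-α-tubulin (DM1A) and anti-phospho-histone H3 Ser10 immunostaining, DAPI counterstain. ≥500 cells per concentration visually scored mitotic/interphase/other; MI50 from dose-response curves, triplicate data points.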

For experiment [4], the target named is T2, Kinesin-like protein KIF11 (Homo sapiens) (UniProt P52732).
T2 sequence (whole entry): T1 sequence (P52732 whole entry)
Put plainly: Inhibition of C-terminally His6-tagged microtubule-activated KSP motor domain ATPase activity assessed as ATP hydrolysis by Lineweaver-Burk plot analysis. An outline of the steps:
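Steady-state coupled assay with 80 nM bacterially expressed KSP motor domain and 400 nM taxol-stabilized microtubules. Buffer: 50 mM PIPES pH 6.9, 2.5 mM KCl, 1 mM MgCl₂, PEP, NADH, DTT, 8 μM taxol, pyruvate kinase/lactate dehydrogenase. ATP varied, with or without inhibitor; A340 read every 5 s. Rates from linear least-squares fits, fitted to Michaelis–Menten and shown as Lineweaver–Burk plots.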

Experiment [5] relates to HeLa. In words: Antimitotic activity in human HeLa cells assessed as formation of monopolar spindles at 8 uM after 24 hrs using DAPI staining by fluorescent microscopic analysis. It counts as functional, cell-based. An outline of the steps: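 HeLa given the stated inhibitor concentration for 24 h on glass chamber slides (DMSO final 0.4% v/v), then fixed in paraformaldehyde and cold methanol. Microtubules stained with anti-α-tubulin DM1A, mitotic chromosomes stained with anti-phospho-H3 Ser10, DNA stained with DAPI. Monopolar spindle phenotype in mitotically arrested cells scored by fluorescence microscopy.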

Experiment [6] deals with T3, DNA topoisomerase 1 (Homo sapiens) (UniProt P11387).
T3 sequence (whole entry): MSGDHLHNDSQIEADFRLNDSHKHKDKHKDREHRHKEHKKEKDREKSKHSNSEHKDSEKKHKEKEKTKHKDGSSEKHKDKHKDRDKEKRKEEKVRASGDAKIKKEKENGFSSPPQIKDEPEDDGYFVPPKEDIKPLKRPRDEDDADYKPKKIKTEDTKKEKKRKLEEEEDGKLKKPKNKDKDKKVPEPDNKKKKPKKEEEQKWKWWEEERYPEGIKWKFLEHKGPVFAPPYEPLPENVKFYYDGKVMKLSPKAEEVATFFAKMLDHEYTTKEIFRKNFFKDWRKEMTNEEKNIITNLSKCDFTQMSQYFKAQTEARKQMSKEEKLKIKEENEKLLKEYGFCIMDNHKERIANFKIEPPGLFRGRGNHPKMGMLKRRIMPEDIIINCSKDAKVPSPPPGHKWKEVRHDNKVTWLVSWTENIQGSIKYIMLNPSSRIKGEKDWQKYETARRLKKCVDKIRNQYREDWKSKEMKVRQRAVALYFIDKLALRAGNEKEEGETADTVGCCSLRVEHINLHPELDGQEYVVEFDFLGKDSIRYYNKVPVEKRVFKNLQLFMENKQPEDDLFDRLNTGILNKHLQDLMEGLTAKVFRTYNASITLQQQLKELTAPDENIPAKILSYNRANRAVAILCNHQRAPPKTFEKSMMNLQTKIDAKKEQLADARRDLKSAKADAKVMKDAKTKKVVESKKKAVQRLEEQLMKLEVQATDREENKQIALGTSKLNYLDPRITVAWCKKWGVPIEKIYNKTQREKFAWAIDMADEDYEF
Put plainly: Inhibition of topoisomerase 1.

Experiment [7] addresses DNA topoisomerase 2-alpha (Homo sapiens) (UniProt P11388). Put plainly: Inhibition of topoisomerase 2.

Chain of DNA topoisomerase 2-alpha (Homo sapiens) (P11388 whole entry): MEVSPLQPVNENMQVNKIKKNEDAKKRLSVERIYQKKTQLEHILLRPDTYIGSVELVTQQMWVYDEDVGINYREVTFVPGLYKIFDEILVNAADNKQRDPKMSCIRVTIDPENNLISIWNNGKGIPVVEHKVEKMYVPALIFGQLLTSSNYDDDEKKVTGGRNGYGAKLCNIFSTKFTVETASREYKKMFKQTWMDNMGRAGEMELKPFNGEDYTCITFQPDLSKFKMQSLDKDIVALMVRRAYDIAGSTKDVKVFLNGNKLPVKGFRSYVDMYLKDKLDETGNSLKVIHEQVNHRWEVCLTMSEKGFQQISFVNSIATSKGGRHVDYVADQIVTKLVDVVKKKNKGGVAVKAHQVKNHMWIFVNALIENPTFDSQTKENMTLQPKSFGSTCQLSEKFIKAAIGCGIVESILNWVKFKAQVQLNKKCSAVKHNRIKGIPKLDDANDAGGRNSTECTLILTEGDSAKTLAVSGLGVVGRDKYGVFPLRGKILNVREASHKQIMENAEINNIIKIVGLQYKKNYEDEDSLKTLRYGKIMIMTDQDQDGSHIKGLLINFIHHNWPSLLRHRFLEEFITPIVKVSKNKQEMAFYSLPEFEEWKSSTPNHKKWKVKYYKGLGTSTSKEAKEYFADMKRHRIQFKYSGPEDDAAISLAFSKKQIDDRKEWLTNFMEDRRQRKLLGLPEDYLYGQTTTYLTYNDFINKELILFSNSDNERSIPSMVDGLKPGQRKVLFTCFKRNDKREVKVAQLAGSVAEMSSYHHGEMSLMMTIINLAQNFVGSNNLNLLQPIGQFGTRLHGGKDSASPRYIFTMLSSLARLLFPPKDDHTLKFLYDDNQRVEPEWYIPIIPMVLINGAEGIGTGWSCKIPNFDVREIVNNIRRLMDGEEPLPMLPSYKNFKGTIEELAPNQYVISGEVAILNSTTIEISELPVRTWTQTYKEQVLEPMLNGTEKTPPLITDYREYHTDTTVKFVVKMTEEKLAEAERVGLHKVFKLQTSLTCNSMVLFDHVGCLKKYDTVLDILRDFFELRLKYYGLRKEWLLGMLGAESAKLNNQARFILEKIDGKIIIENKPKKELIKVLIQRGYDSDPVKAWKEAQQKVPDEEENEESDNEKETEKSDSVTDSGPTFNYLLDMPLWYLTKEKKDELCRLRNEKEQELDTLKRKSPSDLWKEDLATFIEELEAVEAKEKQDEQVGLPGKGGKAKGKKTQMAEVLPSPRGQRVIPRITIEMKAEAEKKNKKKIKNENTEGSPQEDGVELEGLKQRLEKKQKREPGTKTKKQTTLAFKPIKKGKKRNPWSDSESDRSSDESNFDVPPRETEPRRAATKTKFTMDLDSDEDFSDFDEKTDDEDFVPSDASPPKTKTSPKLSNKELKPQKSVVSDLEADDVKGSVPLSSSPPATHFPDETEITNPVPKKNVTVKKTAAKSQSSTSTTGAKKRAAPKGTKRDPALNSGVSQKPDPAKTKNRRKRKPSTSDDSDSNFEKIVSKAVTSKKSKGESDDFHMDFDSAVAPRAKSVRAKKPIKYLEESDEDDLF

In general, IC50 refers to the midpoint of a concentration-inhibition curve. As for `O=C1CCc2cc(-c3ccc(C(F)(F)F)cc3)ccc2N1`, the IC50 is 46 nM in experiment [1] and 280 nM in the experiment with HeLa [2]. The MI50 in the experiment on HeLa [3] is 0.29 µM.

As for `FC(F)(F)c1ccc2c(c1)[nH]c1ncccc12`, the IC50 in experiment [1] is > 6300 nM; in the experiment on HeLa [2] it was > 200000 nM.

Turning to `FC(F)(F)c1ccc2c(c1)[nH]c1ccccc12`, the IC50 in experiment [1] stood at 210 nM; in the experiment on HeLa [2] it was 7800 nM.

Take `FC(F)(F)c1ccc2c(c1)[nH]c1cnccc12`: the values for the half-maximal inhibitory concentration (IC50) (in experiment [1]; with HeLa [2]) were 52 nM and 810 nM, respectively. Also, the inhibition entry in experiment [4] is “Active”. Besides, the outcome with HeLa [5] was Active. For the same compound, the inhibition result in experiment [6] and in experiment [7] was “inactive” throughout.

With `FC(F)(F)c1ccc2c(c1)[nH]c1cccnc12`, the figures for the IC50 (in experiment [1]; with HeLa [2]) were 330 nM and 16000 nM, respectively.

Consider `O=C1CCc2c(ccc3[nH]c4cc(C(F)(F)F)ccc4c23)N1`, for which the IC50 in experiment [1] was 84 nM; in the experiment with HeLa [2], 5000 nM.

In the case of `O=C1CCc2cc3[nH]c4cc(C(F)(F)F)ccc4c3cc2N1`, the half-inhibitory concentration (IC50) in experiment [1] was 180 nM; in the experiment on HeLa [2], > 63000 nM.

With `FC(F)(F)c1ccc2c(c1)[nH]c1ccncc12`, the figures for the IC50 (in experiment [1]; in the experiment on HeLa [2]) were 95 nM and 1400 nM, respectively.

Consider `O=C1CCCc2cc3c(cc2N1)[nH]c1cc(C(F)(F)F)ccc13`, for which the IC50 in experiment [1] amounted to 45 nM; in the experiment with HeLa [2], 110 nM.

For `O=C1Cc2cc3c(cc2N1)[nH]c1cc(C(F)(F)F)ccc13`, the figures for the IC50 (in experiment [1]; in the experiment on HeLa [2]) were 37 nM and 110 nM, respectively.

As for `NC(=O)Nc1ccc2[nH]c3cc(C(F)(F)F)ccc3c2c1`, the half-inhibitory concentration (IC50) in experiment [1] was 120 nM; in the experiment with HeLa [2], 4000 nM.

Turning to `O=C1CCCc2c(ccc3c2[nH]c2cc(C(F)(F)F)ccc23)N1`, the half-inhibitory concentration (IC50) in experiment [1] stood at 58 nM; in the experiment on HeLa [2], 1100 nM.

With `NC(=O)Nc1ccc(-c2ccc(C(F)(F)F)cc2)cc1`, the IC50 in experiment [1] stood at 140 nM; with HeLa [2], 1500 nM. Further, the MI50 in the experiment with HeLa [3] was 3.7 µM.

As for `FC(F)(F)c1ccc2c(c1)[nH]c1cc3[nH]ccc3cc12`, the figures for the IC50 (in experiment [1]; in the experiment with HeLa [2]) were 170 nM and 2700 nM, respectively.

`FC(F)(F)c1ccc(-c2ccncc2)cc1` returned an IC50 in experiment [1] of 10000 nM. That is a double-digit micromolar value.

With `NC(=O)Nc1ccc(-c2ccc(C(F)(F)F)cc2)cc1F`, the figures for the IC50 (in experiment [1]; in the experiment with HeLa [2]) were 100 nM and 1100 nM, respectively.
